System: Fibroblast
Assay: Multiplex assay against human fibroblast
Format: toxicity, cell-based
How it was run: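 Cells were classed with CellPathfinder machine-learning gating, first as Hoechst high-intensity objects or normal cells, then (normal cells) as healthy, pyknosed or fragmented nuclei, and finally (pyknosed cells) as mitotic or apoptotic. Staining of live cells at seeding used Hoechst33342, BioTracker Green Microtubule Cytoskeleton Dye, MitoTracker Red and Annexin V Alexa Fluor 680, with imaging on a CQ1 microscope at 37°C and 5% CO2 after compound addition. Tubulin, mitochondrial-mass and membrane-permeability phenotypes are per cents of healthy-nucleus cells.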

[1] = 12 h, 1 µM, compound concentration 1 uM, replicate 1
[2] = 12 h, 1 µM, compound concentration 1 uM, replicate 2
[3] = 12 h, 10 µM, compound concentration 10 uM, replicate 1
[4] = 12 h, 10 µM, compound concentration 10 uM, replicate 2
[5] = 24 h, 1 µM, compound concentration 1 uM, replicate 1
[6] = 24 h, 1 µM, compound concentration 1 uM, replicate 2
[7] = 24 h, 10 µM, compound concentration 10 uM, replicate 1
[8] = 24 h, 10 µM, compound concentration 10 uM, replicate 2
[9] = 48 h, 1 µM, compound concentration 1 uM, replicate 1
[10] = 48 h, 1 µM, compound concentration 1 uM, replicate 2
[11] = 48 h, 10 µM, compound concentration 10 uM, replicate 1
[12] = 48 h, 10 µM, compound concentration 10 uM, replicate 2

CC(C)OC(=O)N1CCC(Oc2ncnc3c2cnn3-c2ccc(S(C)(=O)=O)cc2F)CC1
Population Apoptotic (%) [1]: 64% | Population Fragmented Nuclei (%) [1]: 27% | Population Healthy Nuclei (%) [1]: 50% | Population Hoechst High Intensity Objects (%) [1]: 13% | Population Membrane Permeable-Phenotype (%) [1]: 27% | Population Mitochondria Different-Phenotype (%) [1]: 0% | Population Mitotic Cells (%) [1]: 35% | Population Normal (%) [1]: 86% | Population Pyknosed Nuclei (%) [1]: 22% | Population Tubulin-Different-Phenotype (%) [1]: 24% | Total Cell Count [1]: 86 | Population Apoptotic (%) [2]: 33% | Population Fragmented Nuclei (%) [2]: 5% | Population Healthy Nuclei (%) [2]: 91% | Population Hoechst High Intensity Objects (%) [2]: 7% | Population Membrane Permeable-Phenotype (%) [2]: 4% | Population Mitochondria Different-Phenotype (%) [2]: 8% | Population Mitotic Cells (%) [2]: 66% | Population Normal (%) [2]: 92% | Population Pyknosed Nuclei (%) [2]: 3% | Population Tubulin-Different-Phenotype (%) [2]: 7% | Total Cell Count [2]: 97 | Population Apoptotic (%) [3]: 58% | Population Fragmented Nuclei (%) [3]: 21% | Population Healthy Nuclei (%) [3]: 43% | Population Hoechst High Intensity Objects (%) [3]: 10% | Population Membrane Permeable-Phenotype (%) [3]: 17% | Population Mitochondria Different-Phenotype (%) [3]: 22% | Population Mitotic Cells (%) [3]: 41% | Population Normal (%) [3]: 89% | Population Pyknosed Nuclei (%) [3]: 34% | Population Tubulin-Different-Phenotype (%) [3]: 58% | Total Cell Count [3]: 164 | Population Apoptotic (%) [4]: 18% | Population Fragmented Nuclei (%) [4]: 5% | Population Healthy Nuclei (%) [4]: 77% | Population Hoechst High Intensity Objects (%) [4]: 6% | Population Membrane Permeable-Phenotype (%) [4]: 0% | Population Mitochondria Different-Phenotype (%) [4]: 5% | Population Mitotic Cells (%) [4]: 81% | Population Normal (%) [4]: 93% | Population Pyknosed Nuclei (%) [4]: 16% | Population Tubulin-Different-Phenotype (%) [4]: 28% | Total Cell Count [4]: 72 | Population Apoptotic (%) [5]: 66% | Population Fragmented Nuclei (%) [5]: 20% | Population Healthy Nuclei (%) [5]: 58% | Population Hoechst High Intensity Objects (%) [5]: 13% | Population Membrane Permeable-Phenotype (%) [5]: 33% | Population Mitochondria Different-Phenotype (%) [5]: 4% | Population Mitotic Cells (%) [5]: 33% | Population Normal (%) [5]: 86% | Population Pyknosed Nuclei (%) [5]: 20% | Population Tubulin-Different-Phenotype (%) [5]: 45% | Total Cell Count [5]: 83 | Population Apoptotic (%) [6]: 50% | Population Fragmented Nuclei (%) [6]: 4% | Population Healthy Nuclei (%) [6]: 86% | Population Hoechst High Intensity Objects (%) [6]: 2% | Population Membrane Permeable-Phenotype (%) [6]: 5% | Population Mitotic Cells (%) [6]: 50% | Population Normal (%) [6]: 97% | Population Pyknosed Nuclei (%) [6]: 8% | Population Tubulin-Different-Phenotype (%) [6]: 9% | Total Cell Count [6]: 116 | Population Apoptotic (%) [7]: 43% | Population Fragmented Nuclei (%) [7]: 24% | Population Healthy Nuclei (%) [7]: 48% | Population Hoechst High Intensity Objects (%) [7]: 12% | Population Membrane Permeable-Phenotype (%) [7]: 30% | Population Mitochondria Different-Phenotype (%) [7]: 16% | Population Mitotic Cells (%) [7]: 56% | Population Normal (%) [7]: 87% | Population Pyknosed Nuclei (%) [7]: 27% | Population Tubulin-Different-Phenotype (%) [7]: 72% | Total Cell Count [7]: 156 | Population Apoptotic (%) [8]: 33% | Population Fragmented Nuclei (%) [8]: 5% | Population Healthy Nuclei (%) [8]: 87% | Population Hoechst High Intensity Objects (%) [8]: 2% | Population Membrane Permeable-Phenotype (%) [8]: 1% | Population Mitochondria Different-Phenotype (%) [8]: 2% | Population Mitotic Cells (%) [8]: 66% | Population Normal (%) [8]: 97% | Population Pyknosed Nuclei (%) [8]: 6% | Population Tubulin-Different-Phenotype (%) [8]: 31% | Total Cell Count [8]: 93 | Population Apoptotic (%) [9]: 77% | Population Fragmented Nuclei (%) [9]: 35% | Population Healthy Nuclei (%) [9]: 52% | Population Hoechst High Intensity Objects (%) [9]: 25% | Population Membrane Permeable-Phenotype (%) [9]: 28% | Population Mitochondria Different-Phenotype (%) [9]: 0% | Population Mitotic Cells (%) [9]: 22% | Population Normal (%) [9]: 74% | Population Pyknosed Nuclei (%) [9]: 12% | Population Tubulin-Different-Phenotype (%) [9]: 35% | Total Cell Count [9]: 99 | Population Apoptotic (%) [10]: 0% | Population Fragmented Nuclei (%) [10]: 25% | Population Healthy Nuclei (%) [10]: 74% | Population Hoechst High Intensity Objects (%) [10]: 13% | Population Membrane Permeable-Phenotype (%) [10]: 31% | Population Mitochondria Different-Phenotype (%) [10]: 2% | Population Mitotic Cells (%) [10]: 0% | Population Normal (%) [10]: 86% | Population Pyknosed Nuclei (%) [10]: 0% | Population Tubulin-Different-Phenotype (%) [10]: 44% | Total Cell Count [10]: 73 | Population Apoptotic (%) [11]: 46% | Population Fragmented Nuclei (%) [11]: 24% | Population Healthy Nuclei (%) [11]: 51% | Population Hoechst High Intensity Objects (%) [11]: 17% | Population Membrane Permeable-Phenotype (%) [11]: 29% | Population Mitochondria Different-Phenotype (%) [11]: 14% | Population Mitotic Cells (%) [11]: 53% | Population Normal (%) [11]: 82% | Population Pyknosed Nuclei (%) [11]: 23% | Population Tubulin-Different-Phenotype (%) [11]: 73% | Total Cell Count [11]: 143 | Population Apoptotic (%) [12]: 66% | Population Fragmented Nuclei (%) [12]: 22% | Population Healthy Nuclei (%) [12]: 73% | Population Hoechst High Intensity Objects (%) [12]: 7% | Population Membrane Permeable-Phenotype (%) [12]: 14% | Population Mitochondria Different-Phenotype (%) [12]: 4% | Population Mitotic Cells (%) [12]: 33% | Population Normal (%) [12]: 92% | Population Pyknosed Nuclei (%) [12]: 3% | Population Tubulin-Different-Phenotype (%) [12]: 44% | Total Cell Count [12]: 99

From ChEMBL document CHEMBL4689842, “EUbOPEN Chemogenomics Library wave 1” (2021)
